Screens from PubChem.
TRPC6 inh: blocks the mouse TRPC6 cation channel. Q61143. AID 2553. 310,000 compounds, 1.1% hits. B-score at 10 µM. HEK293-TRPC6, membrane potential dye, ACh-evoked depolarization; stronger effect = lower value;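 active = B-score under library mean minus 3 SD, initial fluorescence not abnormally high, positive integrated signal ratio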;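 note: B-score derived from integrated fluorescence ratio over the kinetic read; more negative B-score means stronger inhibition of depolarization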
Target sequence (Q61143 whole entry, looked up): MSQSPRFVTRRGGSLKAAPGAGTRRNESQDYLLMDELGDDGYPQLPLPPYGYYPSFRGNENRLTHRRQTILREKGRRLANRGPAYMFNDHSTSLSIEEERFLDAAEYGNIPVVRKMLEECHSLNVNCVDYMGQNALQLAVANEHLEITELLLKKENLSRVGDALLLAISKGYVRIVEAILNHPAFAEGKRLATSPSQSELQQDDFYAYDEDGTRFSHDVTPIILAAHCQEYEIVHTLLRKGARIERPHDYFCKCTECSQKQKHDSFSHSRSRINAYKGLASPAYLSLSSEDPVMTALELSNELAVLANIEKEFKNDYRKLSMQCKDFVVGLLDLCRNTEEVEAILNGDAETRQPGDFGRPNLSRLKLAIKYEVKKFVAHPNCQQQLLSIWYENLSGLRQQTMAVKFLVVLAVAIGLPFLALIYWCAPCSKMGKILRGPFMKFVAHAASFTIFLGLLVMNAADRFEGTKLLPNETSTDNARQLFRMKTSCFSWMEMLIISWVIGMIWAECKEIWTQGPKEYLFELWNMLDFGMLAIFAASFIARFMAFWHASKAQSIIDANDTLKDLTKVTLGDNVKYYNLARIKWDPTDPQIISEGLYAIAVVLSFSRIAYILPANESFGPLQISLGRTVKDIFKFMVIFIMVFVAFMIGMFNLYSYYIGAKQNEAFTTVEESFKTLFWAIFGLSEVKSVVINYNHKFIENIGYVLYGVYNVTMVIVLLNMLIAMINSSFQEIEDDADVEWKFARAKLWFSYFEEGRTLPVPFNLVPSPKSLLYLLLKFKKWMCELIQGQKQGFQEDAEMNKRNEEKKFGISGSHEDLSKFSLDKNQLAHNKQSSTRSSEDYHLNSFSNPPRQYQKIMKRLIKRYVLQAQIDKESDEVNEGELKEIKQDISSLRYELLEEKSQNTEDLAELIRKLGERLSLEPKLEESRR
TRPC4 PAM: allosterically enhances the mouse TRPC4 cation channel; Q9QUQ5; HEK293 TRPC4beta/mu-opioid, DAMGO EC20, Fluo-4 Ca2+ flux; stronger effect = higher value; B-score at 10 µM; 310,000 compounds, 0.42% hits; AID 2227;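 active = B-score of calcium response area above 5 SD of library B-scores, with initial fluorescence ratio within 5 SD of library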;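 note: B-score of integrated fluorescence ratio over time as area under calcium response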
TRPC6 activator: mouse TRPC6 channel activation; HEK293-TRPC6 membrane potential dye fluorescence; stronger effect = higher value; B-score at 10 µM; 310,000 compounds, 0.13% hits;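 active = B-score of the integrated fluorescence ratio above library mean plus 3 SD, and starting fluorescence ratio within library mean plus 5 SD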;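 note: higher score means more depolarization so channel activation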
TRPC4 inh: blocks the mouse TRPC4 cation channel; Q9QUQ5; HEK293 TRPC4beta/mu-opioid, DAMGO-evoked Fluo4 calcium flux; stronger effect = lower value; B-score at 10 µM; 300,000 compounds, 0.39% hits; AID 2247;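 active = B-score over 3 SD under the library average, no early fluorescence shift, positive overall ratio signal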
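Assay system – HEK293 line stably carrying TRPC4beta and mu-opioid receptor · Doses – single dose · Detection – Fluo4 calcium-dye fluorescence, kinetic read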
Yeast superoxide: yeast age-related superoxide inhibition as caloric restriction mimetic. AID 2690. S. cerevisiae aged cells, superoxide DHE fluorescence; stronger effect = lower value. superoxide response (% of plate mean), % at 10 µM. 330,000 compounds, 0.18% hits;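 active = superoxide response under a set limit, about three screen SD below normal, cut at about 65% in these data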;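 note: yeast aged for seven days with compound at 30 °C before DHE staining; 100% = average MFI of all compound-treated wells on the plate with controls excluded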
TRPC4 agonist: opens the mouse TRPC4 cation channel; Q9QUQ5; HEK293 TRPC4beta/mu-opioid, Fluo4 calcium fluorescence; stronger effect = higher value; B-score at 10 µM; 310,000 compounds, 0.49% hits;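 active = B-score above 5 SD of library B-scores, and initial fluorescence ratio not above library mean plus 5 SD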;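 note: positive B-score marks a calcium rise read as TRPC4 activation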
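Assay system – TRPC4beta and mu-opioid receptor HEK293 stable cells · Measured by – Fluo4 fluorescence, kinetic · Schedule – dye loading 45 min room temperature, 110 s kinetic read · Read-out – B-scored integrated calcium fluorescence ratio · Controls – buffer and maximal DAMGO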
TRPC4 spec 2: mouse TRPC4 off-target activity of TRPC6 inhibitors, second screen; shares compounds with TRPC6 inh; HEK293 TRPC4/MOR, membrane potential dye fluorescence; channel activated by saturating DAMGO dose; inhibition, % at 10 µM; 920 compounds, 42% hits;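 active = compounds whose fluorescence signal differed from control wells by over 3 SD, either direction, in both duplicate plates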
TRPC4 spec: selectivity of TRPC6 inhibitors: effect on mouse TRPC4; HEK293 TRPC4/mu-opioid, membrane potential fluorescence; AID 2777; activity change, negative = inhibition, % at 10 µM; shares compounds with TRPC6 inh; 920 compounds, 61% hits;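 active = rise or fall in signal beyond 3 SD of buffer-only wells in both replicate plates, either sign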;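 note: integrated kinetic ratio of fluorescence range over baseline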
HEK293 MPD ctr 2-1: parental HEK293 nonspecific activity of TRPC6 inhibitors, second screen. shares compounds with TRPC6 inh. parental HEK293 membrane potential dye fluorescence; maximal acetylcholine challenge after compound addition. signal change vs control, % at 10 µM. 920 compounds, 31% hits;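 active = membrane potential signal moving either way by over 3 SD of the maximum-effect control, in both duplicate plates, meaning non-specific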
HEK293 MPD ctr-1: checks TRPC6 inhibitor effects in parental HEK293 cells | shares compounds with TRPC6 inh | parental HEK293 membrane potential dye fluorescence | membrane potential signal change, % at 10 µM | 920 compounds, 60% hits | AID 2780;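 active = membrane potential signal shifting up or down by more than 3 SD of buffer-only wells, on both duplicate plates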
HEK293 MPD ctr-2: counter-screen for TRPC6 modulators: effect in parental HEK293 cells; shares compounds with TRPC6 inh; membrane potential dye fluorescence; 2,400 compounds, 51% hits; membrane potential signal change, % at 10 µM;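 active = membrane potential signal moves up or down beyond 5 SD from buffer-only wells, on both duplicate plates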
HEK293 MPD ctr 2-2: second check of TRPC6 modulator effects in parental HEK293 cells | membrane potential dye fluorescence; after compound, maximal acetylcholine stimulation | 2,400 compounds, 14% hits | shares compounds with TRPC6 inh | inhibition, % at 10 µM | AID 488926;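 active = membrane potential signal drops by more than 5 SD from the mean control signal, in both duplicate plates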;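 note: plate controls were acetylcholine ECmax control wells for no effect and buffer only wells for full effect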
TRPC4 ctr mod: tests whether TRPC6 modulators also affect mouse TRPC4. shares compounds with TRPC6 inh. HEK293 TRPC4/mu-opioid, membrane potential fluorescence. percent change from control (negative = decrease, positive = increase), % at 10 µM. 2,400 compounds, 69% hits. AID 488927;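 active = membrane potential signal moved up or down beyond 5 SD of buffer control wells, in both duplicate plates, actives on both sides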;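 note: plate controls were assay buffer wells for no effect and DAMGO maximal-effect wells for full effect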
TRPC4 ctr inh 2: second check of whether TRPC6 modulators also affect mouse TRPC4; shares compounds with TRPC6 inh; HEK293 TRPC4/mu-opioid, membrane potential dye fluorescence; stimulated with maximal-effect DAMGO; inhibition, % at 10 µM; 2,400 compounds, 55% hits;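 active = drop in membrane potential signal beyond 5 SD of the control wells in both duplicate plates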;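 note: TRPC4 counter screen for TRPC6 hits run under conditions tuned for TRPC6 not TRPC4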
TRPC6 inh conf: mouse TRPC6 inhibitor confirmation | shares compounds with TRPC6 inh | HEK293-TRPC6, membrane potential dye, ACh-evoked depolarization | inhibition, % at 10 µM | AID 488960 | 3,300 compounds, 43% hits;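 active = fluorescence ratio falls more than 5 SD below the full-stimulation control mean, in both duplicate runs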;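 note: integrated fluorescence ratio of peak minus minimum over baseline after agonist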
TRPC6 act conf: confirmation of mouse TRPC6 activators | shares compounds with TRPC6 inh | HEK293-TRPC6 membrane potential dye fluorescence, FDSS | activation, % at 10 µM | 2,800 compounds, 11% hits;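 active = ratio signal rise beyond 5 SD above unstimulated control wells' mean, seen in both duplicate runs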;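 note: plate controls were buffer EC0 wells for no effect and acetylcholine ECmax response for full effect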
* marks the source's active call; other numbers are inactive results; i = inactive; nt = no result shown. This is a sample that favours compounds with a hit; in the whole collection about 2.3% have one here.

SMILES | TRPC6 inh | TRPC4 PAM | TRPC6 activator | TRPC4 inh | Yeast superoxide | TRPC4 agonist | HEK293 MPD ctr-2 | HEK293 MPD ctr 2-2 | TRPC4 ctr mod | TRPC4 ctr inh 2 | TRPC6 inh conf | TRPC6 act conf | others
Clc1ccc(C2NCCc3[nH]cnc32)cc1 (configuration not stated) | i | i | i | i | 91.3 | i | nt | nt | nt | nt | nt | nt
O=c1oc2ccccc2c(O)c1C(c1ccc([N+](=O)[O-])cc1)c1c(O)c2ccccc2oc1=O | -7.29* | i | i | i | nt | i | nt | nt | nt | nt | i | i | TRPC4 spec 2=i;TRPC4 spec=i;HEK293 MPD ctr 2-1=i;HEK293 MPD ctr-1=-272.5%*
Cc1cccn2c(=O)c3c(nc12)N1CCc2ccccc2C1C1(C3)C(=O)NC(=O)N(C)C1=O (configuration not stated) | i | i | i | i | 123.1 | i | nt | nt | nt | nt | nt | nt
C/C=C1/C[C@@H](C)[C@](O)(CO)C(=O)OCC2=CCN3CC[C@@H](OC1=O)[C@@H]23 | nt | nt | nt | nt | 98.2 | nt | nt | nt | nt | nt | nt | nt
CCN(CC)CCCOC(=O)C(OC)(c1ccccc1)c1ccccc1 | -6.41* | i | i | i | 95.5 | i | 153.0%* | 78.0%* | 34.5%* | i | 61.0%* | nt
CN1CCN(c2ccc([N+](=O)[O-])c3no[n+]([O-])c23)CC1 | i | i | i | i | 141.0 | i | nt | nt | nt | nt | nt | nt
CC1(C)NC(=O)[C@H]2CCCN21 | i | i | i | i | 95.3 | i | nt | nt | nt | nt | nt | nt
COc1ccc(-n2c(O)c(C(C)=NCc3ccc4c(c3)OCO4)c(=O)[nH]c2=O)cc1 | i | i | i | i | 104.3 | i | nt | nt | nt | nt | nt | nt
Cc1ccccc1-[n+]1c(-c2ccccc2)cc(-c2ccccc2)cc1-c1ccccc1 | -10* | i | i | i | nt | i | nt | nt | nt | nt | 99.6%* | i | TRPC4 spec 2=60.5%*;TRPC4 spec=20.1%*;HEK293 MPD ctr 2-1=i;HEK293 MPD ctr-1=7.1%*
O=C1NC(=O)C(=Cc2cn(CCOc3ccc4c(c3)OCO4)c3ccccc23)C(=O)N1 | i | i | i | i | 123.4 | i | nt | nt | nt | nt | nt | nt
CN1CCN(c2ccc3c(c2)S(=O)(=O)c2ccccc2C3=O)CC1 | -5.31* | i | i | i | 98.2 | i | 90.0%* | i | -51.5%* | 31.5%* | i | i
OCCNc1c2c(nc3ccccc13)CCCC2 | -6.65* | i | i | i | 101.7 | i | nt | nt | nt | nt | i | i | TRPC4 spec 2=i;TRPC4 spec=-23.2%*;HEK293 MPD ctr 2-1=i;HEK293 MPD ctr-1=-362.5%*
Cc1ncc([N+](=O)[O-])n1CCOc1nonc1N | i | i | i | i | 100.8 | i | nt | nt | nt | nt | nt | nt
COc1ccc(C2SCC(=O)Nc3c2c(=O)[nH]n3C2CCCCCC2)cc1 (configuration not stated) | i | i | i | i | 100.2 | i | nt | nt | nt | nt | nt | nt
C/C=C1/CC(C)C(C)(O)C(=O)OCC2CCN3CCC(OC1=O)C23 (configuration not stated) | -6.21* | i | i | i | 92.4 | i | i | 81.0%* | 18.5%* | i | 78.5%* | i
C=C(c1ccccc1)P(=O)(O)O | i | i | i | i | 105.6 | i | nt | nt | nt | nt | nt | nt
CC(Cc1cnccn1)NCc1c(C(=O)N2CCCCCCC2)nc2ccc(Cl)cn12 (configuration not stated) | i | i | i | i | 92.1 | i | nt | nt | nt | nt | nt | nt
Cc1c(O)ccc(C(=O)CN2CC(C)OC(C)C2)c1O (configuration not stated) | i | i | i | i | 103.7 | i | nt | nt | nt | nt | nt | nt
COc1ccccc1Sc1ccccc1CC(C)N (configuration not stated) | -5.02* | i | i | i | 98.2 | i | i | i | i | 66.0%* | 44.5%* | i
COc1ccc(-c2cc(-c3ccccc3)[n+](C)c(-c3ccccc3)c2)cc1 | -5.57* | i | i | i | 92.3 | i | i | i | i | i | i | i
COc1ccccc1CCNC1CCC(C(C)(C)C)CC1 (configuration not stated) | -14* | i | 18.4* | i | 99.4 | i | 673.0%* | 105.0%* | 156.5%* | 82.5%* | 98.0%* | 177.5%*
Nc1c2c(nc3sc4c(c13)CCCC4)CCCC2 | -5.9* | i | i | i | 95.1 | i | i | i | -8.0%* | 61.5%* | i | i
CC[N+]12CCC(CC1)C(=C(c1ccccc1)c1ccccc1)C2 | -6.07* | i | i | i | 94.8 | i | i | 69.0%* | i | i | 66.5%* | i
C[N+]12CCC(CC1)C(=C(c1ccccc1)c1ccccc1)C2 | -6.83* | i | i | i | 114.0 | i | nt | nt | nt | nt | 80.6%* | i | TRPC4 spec 2=i;TRPC4 spec=i;HEK293 MPD ctr 2-1=-12.5%*;HEK293 MPD ctr-1=i
CCc1ccc(CN2CCN(Cc3cc(Br)ccc3O)CC2)cc1 | i | i | i | i | 105.3 | i | nt | nt | nt | nt | nt | nt
CC[n+]1c(SC)ccc2cc(OC)ccc21 | -5.21* | i | i | i | 104.8 | i | -206.5%* | 85.0%* | -30.0%* | 53.5%* | 58.0%* | i
O=C1C(c2ccccc2)=C(N2CC2)c2ccccc21 | i | i | i | i | 74.6 | i | nt | nt | nt | nt | nt | nt
